ChEMBL document CHEMBL2176910, “Identification of small molecule inhibitors of amyloid β-induced neuronal apoptosis acting through the imidazoline I(2) receptor” (J Med Chem, 2012)
Active and inactive are the calls of the source. The calls are words filed in the database; no cut-off is given here.

Experiments:
Hippocampal neuron [1] = experiment: (§1) Neuroprotective activity in mouse hippocampal neurons assessed as Abeta-induced neuronal apoptosis at 30 uM pre-incubated for 4 hrs before Abeta challenge for 72 hrs by TUNEL assay (reference value: 100%); format: functional; details: Hippocampus
Outline: (§2)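 Aggregated Aβ (20 μM, 72 h) was applied to primary mouse hippocampal neurons with or without compound at 30 μM. Apoptosis was scored by TUNEL as the percentage of positive nuclei among total nuclei, referred to Aβ alone (100%). Medium-only cells were the negative control and DNase the positive control. n = 4, mean ± SEM, two-tailed Student's test.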

Mus musculus = species on record: Mus musculus; experiment: Inhibition of imidazole receptor 2 in mouse hippocampal neurons assessed as reduction in tPA-induced Erk1/2 activation at 30 uM pre-incubated for 4 hrs before tPA stimulation by ELISA; details: Hippocampus
Outline: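 Primary mouse hippocampal neurons were stimulated with tPA (20 μg/mL, 1 h) with or without compound at 30 μM. Phospho-Erk1/2 was measured by ELISA with a phospho-specific antibody and normalized to total Erk1/2. Untreated cultures set the lower limit and tPA alone the upper limit.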

[2] = Inhibition of radioligand binding to N-methyl D-aspartate receptor phencyclidine binding site at 10 uM
Outline: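 Radioligand binding panel. Values are average percentages of inhibition of specific binding, measured against potent standard ligands for each target.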

Hippocampal neuron [3] = experiment: Neuroprotective activity against Abeta-induced neuronal apoptosis in mouse hippocampal neurons assessed as reduction in total neuronal nuclei level at 30 uM pre-incubated for 4 hrs before Abeta challenge for 72 hrs by immunofluorescence microscopy; format: functional, tissue-based; details: Hippocampus
Outline: (§3)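 Primary mouse hippocampal neurons were exposed to Aβ (20 μM, 72 h) alone or with compound. Double immunofluorescence microscopy was then run for DNA fragmentation (TUNEL, green) and total neuronal nuclei (NeuN, red), with merged images. DNase-treated cells served as positive control.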

Hippocampal neuron [4] = experiment: Neuroprotective activity against Abeta-induced neuronal apoptosis in mouse hippocampal neurons assessed as reduction in DNA fragmentation at 30 uM pre-incubated for 4 hrs before Abeta challenge for 72 hrs by immunofluorescence microscopy; format: functional, tissue-based; details: Hippocampus; outline: as §3
[5] = as §1; format: functional, Hippocampus, Hippocampal neuron; outline: as §2
Rattus norvegicus [6] = species on record: Rattus norvegicus; experiment: Displacement of [3H]idazoxan from rat cerebral cortex imidazole receptor 2 at 10 uM in presence of 1 uM yohimbine; format: tissue-based
Rattus norvegicus [7] = species on record: Rattus norvegicus; experiment: Displacement of [3H]2-BFI from rat imidazole receptor 2 in rat whole brain at 10 uM in presence of 1 uM yohimbine

SMILES	Activity (Hippocampal neuron [1])	inhibition of tPA-induced Erk1/2 activation (active/inactive call) (Mus musculus)	inhibition [2] [%]	further results
CN1Cc2ccccc2C2CCc3ccccc3C21 (configuration not stated)	inactive	Active		
CN1CCCC2(CCCNC2)C1 (configuration not stated)	inactive	Active		
CC12CC3CC(C)(C1)CC(N)(C3)C2 [MEMANTINE]		Active	92	Activity (Hippocampal neuron [3]): Active; Activity (Hippocampal neuron [4]): Active; Activity [5]: 42.3%
CN1CCn2cccc2C1c1ccccc1 (configuration not stated)	Active	Active		
C[C@]12N[C@H](Cc3ccccc31)c1ccccc12			98	inhibition (Mus musculus): Active
c1ccc(C2NCCc3ccccc32)cc1 (configuration not stated)	inactive	Active	69	
c1csc(C2NCCc3ccccc32)c1 (configuration not stated)	Active	Active		
c1ccc(-c2ncc3cc(-n4ccnc4)ccc3n2)cc1				inhibition (Rattus norvegicus [6]): 66%; inhibition (Rattus norvegicus [7]): 92%
c1ccc(C2NCCc3sccc32)cc1 (configuration not stated)	Active	Active		
